# According to article PMC8811920 (ACS Omega, 2022):
# Assays:
# [1] = Total antioxidant capacity; settings: sample 4 mg/mL in DMSO, ascorbic acid equivalents
# Outline: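 100 μL sample (4 mg/mL in DMSO) mixed with 900 μL phosphomolybdenum reagent (0.6 M H2SO4, 28 mM sodium phosphate, 4 mM ammonium molybdate). Heated 90 min at 95 °C, cooled to room temperature, and 200 μL read at 630 nm. Quantified against an ascorbic acid calibration curve as μg AAE/mg extract. Triplicate.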
# Total reducing power = settings: sample 4 mg/mL in DMSO, ascorbic acid equivalents
# Outline: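 200 μL sample (4 mg/mL in DMSO) mixed with 400 μL phosphate buffer (0.2 mol/L, pH 6.6) and 1% potassium ferricyanide; 20 min at 50 °C. Added 10% trichloroacetic acid and centrifuged 10 min at 3000 rpm. 200 μL of upper layer mixed with 0.1% FeCl3 and read at 630 nm. Expressed as μg ascorbic acid equivalent/mg extract from a calibration curve. Triplicate.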
# [2] = DPPH radical scavenging assay; settings: 10 μL sample + 190 μL DPPH, 30 min, 37 °C
# Outline: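 10 μL sample mixed with 190 μL DPPH solution in microplate and held 30 min at 37 °C. Absorbance read spectrophotometrically. % scavenging = (1 − Abs/Abc) × 100, where Abc is the reagent-only negative control; SC50 also described. Ascorbic acid as standard. Triplicate.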
# α-amylase = experiment: α-Amylase inhibition assay; format: biochemical; settings: 10 μL sample, 4 mg/mL in DMSO
# Outline: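 Mix in pH 6.8 phosphate buffer: α-amylase (0.14 U/mL), 10 μL sample (4 mg/mL in DMSO) and starch (2 mg/mL); 30 min at 50 °C. Stopped with 1 M HCl, then iodine/KI reagent (5 mM each) added. Read at 540 nm. Acarbose positive control at 5−200 μg/mL. Sample-free well taken as 100% activity; blank lacked sample and enzyme.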
# urease = experiment: Urease inhibition assay; format: biochemical; settings: 10 μL sample, 4 mg/mL in DMSO
# Outline: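 Mix: 25 μL urease, 50 μL phosphate buffer (3 mM, pH 4.5, containing 100 mM urea) and 10 μL sample (4 mg/mL in DMSO); 15 min at 30 °C. Ammonia detected by phenol–nitroprusside reagent plus alkaline hypochlorite, then 50 min at 30 °C. Read at 630 nm. Thiourea as control. % inhibition = (OD blank − OD sample)/OD blank × 100.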
# lipase = experiment: Lipase inhibition assay; format: biochemical; settings: 50 μL sample, 4 mg/mL in DMSO
# Outline: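 Lipase dissolved at 10 mg/mL in ultrapure water, spun 5 min at 16,000 rpm; supernatant used. Assay buffer 100 mM Tris, pH 8.2. Mix: 350 μL buffer, 150 μL lipase, 50 μL sample (4 mg/mL in DMSO). Started with 450 μL substrate: 0.08% v/v olive oil in 5 mM sodium acetate pH 5.0 with 1% Triton X-100. Incubated 2 h at 37 °C, spun, read at 400 nm. Orlistat standard. % inhibition = (OD blank − OD sample)/OD blank × 100.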
# S. aureus (ATCC # 6538) = experiment: Antibacterial disc diffusion, S. aureus; format: cell-based, Staphylococcus aureus; settings: isolated compounds; cefixime positive control
# M. luteus = experiment: Antibacterial assay of isolated compounds, M. luteus; format: cell-based; settings: cefixime positive control
# Salmonella typhi = experiment: Antibacterial assay of isolated compounds, S. typhi; format: cell-based; settings: cefixime positive control
# E. aerogenes = experiment: Antibacterial assay of isolated compounds, E. aerogenes; format: cell-based, Escherichia aerogenes; settings: cefixime positive control
# S. setubal = experiment: Antibacterial assay of isolated compounds, S. setubal; format: cell-based; settings: cefixime positive control
SMILES,TAC [1],TRP (Total reducing power),DPPH % (free-radical scavenging) [2],amylase inhibition (%) (α-amylase),urease inhibition (%) (urease),lipase inhibition (%) (lipase),"antibacterial ZOI, S. aureus (S. aureus (ATCC # 6538))","antibacterial ZOI, M. luteus (M. luteus)","antibacterial ZOI, S. typhi (Salmonella typhi)","antibacterial ZOI, E. aerogenes (E. aerogenes)","antibacterial ZOI, S. setubal (S. setubal)",other results
"C=C(C)[C@@H]1CC[C@]2(C)CC[C@]3(C)[C@H](CC[C@@H]4[C@@]5(C)CC[C@H](O)C(C)(C)[C@@H]5CC[C@]43C)[C@@H]12 [compound 1, lup-20(29)-en-3β-ol]",55.5 ± 1.3 μgAAE/mg extract,96.9 ± 1.6 μgAAE/mg extract,68.8 ± 1.1%,16.0 ± 0.4%,85.8 ± 0.9%,84.0 ± 0.8%,14 ± 1.2 mm,15 ± 1.1 mm,18 ± 1.3 mm,14 ± 1.1 mm,12 ± 1.3 mm,"TRP (Total reducing power; listed as lupeol): 96.9 μgAAE/mg extract; DPPH % (free-radical scavenging) ([2]; listed as lupeol): 68.8%; antibacterial ZOI, S. typhi (Salmonella typhi; listed as lupeol): 18 mm"
"CCCCCCCCCCCCCCCCCCCCCCCCCCCCCCO [compound 2, 1-triacontanol]",89.5 ± 1.6 μgAAE/mg extract,55.2 ± 1.8 μgAAE/mg extract,59.4 ± 2.1%,29.9 ± 1.4%,82.5 ± 0.8%,50.8 ± 0.9%,9 ± 1.3 mm,10 ± 0.9 mm,10 ± 1.3 mm,15 ± 1.4 mm,15 ± 1.2 mm,"TAC ([1]; listed as 1-triacontanol): 89.5 μgAAE/mg extract; antibacterial ZOI, E. aerogenes (E. aerogenes; listed as 1-triacontanol): 15 mm; antibacterial ZOI, S. setubal (S. setubal; listed as 1-triacontanol): 15 mm"
"COC(=O)c1ccccc1 [compound 3, methyl benzoate]",82.5 ± 1.3 μgAAE/mg extract,45.2 ± 1.6 μgAAE/mg extract,49.4 ± 1.9%,26.2 ± 0.5%,55.1 ± 1.2%,50.3 ± 0.5%,7 ± 0.8 mm,14 ± 1.1 mm,10 ± 1.1 mm,15 ± 1.1 mm,13 ± 1.1 mm,TAC ([1]; listed as methyl benzoate): 82.5 μgAAE/mg extract
"O=C(O)c1ccccc1 [compound 4, benzoic acid]",60.6 ± 1.8 μgAAE/mg extract,59.5 ± 1.5 μgAAE/mg extract,50.8 ± 1.6%,36.5 ± 0.9%,65.8 ± 0.6%,58.9 ± 0.7%,12 ± 1.6 mm,13 ± 1.2 mm,15 ± 1.5 mm,12 ± 1.4 mm,15 ± 1.7 mm,"antibacterial ZOI, S. typhi (Salmonella typhi; listed as benzoic acid): 15 mm"
"C[C@H]1[C@H](C)CC[C@]2(C(=O)O)CC[C@]3(C)C(=CC[C@@H]4[C@@]5(C)CC[C@H](O)C(C)(C)[C@@H]5CC[C@]43C)[C@H]12 [compound 5, 3β-hydroxy-urs-12-en-28-oic acid]",70.4 ± 1.8 μgAAE/mg extract,76.2 ± 1.5 μgAAE/mg extract,58.6 ± 1.7%,48.9 ± 0.6%,78.8 ± 0.5%,76.6 ± 0.8%,13 ± 1.3 mm,14 ± 1.4 mm,16 ± 1.8 mm,12 ± 1.3 mm,13 ± 1.2 mm,"antibacterial ZOI, S. typhi (Salmonella typhi; listed as ursolic acid): 16 mm"
"O=C(O)c1cccc(O)c1 [compound 6, 3-hydroxybenzoic acid]",66.6 ± 1.5 μgAAE/mg extract,62.5 ± 1.3 μgAAE/mg extract,65.8 ± 1.6%,31.5 ± 0.8%,59.8 ± 0.6%,51.9 ± 0.7%,15 ± 1.6 mm,15 ± 1.2 mm,16 ± 1.5 mm,15 ± 1.4 mm,14 ± 1.7 mm,DPPH % (free-radical scavenging) ([2]; listed as 3-Hydroxybenzoic acid): 65.8%
